Test results: the RNAGym collection of RNA variant scans (doi:10.1126/science.aae0568)
This sample holds only a part of the variants without activity.

B1: tRNA (parent)
chain: GUUCCGUUGGCGUAAUGGUAACGCGUCUCCCUCCUAAGGAGAAGACUGCGGGUUCGAGUCCCGUACGGAACG

Variants of: B1
Test: yeast fitness relative to wild type (ratio to wild type); higher = fitter; tRNA-Arg(CCU), competitive growth, 37 C, YPD
Summary of the method: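 Start and end populations of a pooled competition were compared by 100-nucleotide paired-end sequencing of gene amplicons. The Saccharomyces cerevisiae strains carried tRNA-Arg(CCU) gene variants at the native genomic locus, synthesised with a 3% per-site mutation rate at 69 sites, and competed in YPD at 37°C for 24 hours in six parallel replicates. Darwinian fitness relative to wild type was based on the change in genotype frequencies. Genotypes required ≥ 100 starting reads, and estimates < 0.5 were set to 0.5.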

Row | Variant | yeast fitness
1 | A15C A43C | 0.609
2 | A15C U47A G52A | 0.576
3 | A15C C31U G68C | ≤ 0.5
4 | A15G A43G | 0.975
5 | A15C U28A | 0.622
6 | A14U U19A A36C G58C A69U | 0.555
7 | A15C G17A G18A A36C C55U | ≤ 0.5
8 | A15G A20U C24G A42G U54C | 0.575
9 | A15C U16C G17C C49G | ≤ 0.5
10 | A15C C27G G48A C49G | ≤ 0.5
11 | A15G C24A G52A | ≤ 0.5
12 | A15C A21U C24U | ≤ 0.5
13 | A15C C46U C60U A65C | ≤ 0.5
14 | A15C C27U C31A | ≤ 0.5
15 | A15C A37U | 0.624
16 | A15G A20G C49A C61U C62A G67C | ≤ 0.5
17 | A15C C30G A42C G56A A57U G63A | ≤ 0.5
18 | A15G A37G G38A A45U | 0.507
19 | A15C G48A | 0.946
20 | A15C C46U A57G C66A | ≤ 0.5
21 | A14U U28A G56C G67U | ≤ 0.5
22 | A15G A40G A65G | 0.663
23 | A15C A20C C55U | ≤ 0.5
24 | A15C U19A G48A C62G U64C | ≤ 0.5

Row | Variant | yeast fitness
25 | A14U U19G C30G | ≤ 0.5
26 | A15C G17A G18A A36C C55U C66A | 0.529
27 | A14U U28A G41C A42U G52A A70C | ≤ 0.5
28 | A14U U59G A65U | 0.547
29 | A15C C46U G50A | 0.711
30 | A15C C30A G63A | ≤ 0.5
31 | A15C A43C G48C | 0.544
32 | A15C G48C C61A | ≤ 0.5
33 | A15C C24G A37C C60U | ≤ 0.5
34 | A15G A70G | 0.999
35 | A15G A70C | 1.04
36 | A15C A57G | 0.812
37 | A15C G38C C49G G68C | ≤ 0.5
38 | A15C C27U C31A C55U G68A | ≤ 0.5
39 | A14U G67A | 0.733
40 | A15G A20U C33A A36C A42U | ≤ 0.5
41 | A15G A36G A70C | 0.674
42 | A15C C34G A37U C46G | ≤ 0.5
43 | A14U G56A | 0.619
44 | A15G A20G A21C C31U | ≤ 0.5
45 | A15C C55G | 0.593
46 | A15C C55U | 0.625
47 | A15G A20G C49A C62U G63A | ≤ 0.5
48 | A15C C34G U35G A36U U59A | ≤ 0.5

Row | Variant | yeast fitness
49 | A15G A21U G63A | 0.627
50 | A15C G17A C22U G23C G51A A70U | 0.596
51 | A14U G58A C61U | 0.509
52 | A15C U32A | 0.595
53 | A15C A36C G48A G67A | 0.541
54 | A15C A20G G51A C55G | 0.532
55 | A15C A45C | 0.587
56 | A15C A45G | 0.583
57 | A14U U19A G23A A43C A57G U64G | ≤ 0.5
58 | A15G C24G U26A G52A | 0.589
59 | A15C G38A U54A A57U | ≤ 0.5
60 | A15C A40G U53C | ≤ 0.5
61 | A15C U19A A21G C22G C30U C55G | ≤ 0.5
62 | A15C U35G A57G C66G | 0.56
63 | A15C A21C C34U A37U | ≤ 0.5
64 | A15C U28A C34G C55A A57U U59C C60U | ≤ 0.5
65 | A15C U19C C31G G56C C66U | ≤ 0.5
66 | A15C U26C C62U | ≤ 0.5
67 | A15G A36G G44C | 0.659
68 | A14U U59C A70C | ≤ 0.5
69 | A15G A42G A45C | 0.557
70 | A15C C61U A69U | 0.571
71 | A15C A20G C31A U59C A69G | ≤ 0.5
72 | A15G A37G C55A | ≤ 0.5

Row | Variant | yeast fitness
73 | A15G A57G C62G C66U | ≤ 0.5
74 | A15C G23C C31U A57C C66U | ≤ 0.5
75 | A15G A20U C29G A43G | ≤ 0.5
76 | A15C C30U C33G | ≤ 0.5
77 | A15C A36G C49U G67U | 0.632
78 | A15G A36C U47A G48C U54G A65C | ≤ 0.5
79 | A15C C31G C55A C66U | ≤ 0.5
80 | A15G A21G | 1.02
81 | A15C A36G U47C C55A A69U | 0.538
82 | A15C G18A A20U | ≤ 0.5
83 | A15G C27A A36G A43G A65G | 0.571
84 | A15C G17A U28A | 0.675
85 | A15C C31G G58A U59A A65U | ≤ 0.5
86 | A15G A43U A69C | 0.8
87 | A15C U35A G50C A65C | 0.603
88 | A15C C62A | 0.665
89 | A15C C62U | 0.755
90 | A15C C34A G63C | ≤ 0.5
91 | A15C G41A G48C | 0.568
92 | A15C A20G C61U C62U A69G | 0.764
93 | A15G A20U G39A A69C | ≤ 0.5
94 | A15G A40G | 0.758
95 | A15C C55U A65G | ≤ 0.5
96 | A15C A36G G39C C55U C66U | ≤ 0.5

Row | Variant | yeast fitness
97 | A15C C27A G58A A70U | 0.525
98 | A15C C29U A69C | ≤ 0.5
99 | A15G A37C G48C | ≤ 0.5
100 | A15C G17C G50A A69U | ≤ 0.5
101 | A15C A42G | 0.76
102 | A15C G39A C62U | 0.553
103 | A15G A42C A45C G48A | 0.63
104 | A15C C46U A69U | 0.814
105 | A14U U54C C62U | ≤ 0.5
106 | A15C G58A C61G C62G | ≤ 0.5
107 | A15C U19A C24G C34G C46U C61A A70U | 0.639
108 | A15C U16A C31G C34U A69U | ≤ 0.5
109 | A15G C24U C29U C30G U35G | 0.737
110 | A15C A21C C27G C62U | 0.534
111 | A15C C49U | 0.896
112 | A15C C49G | 0.652
113 | A15G C27A | 0.786
114 | A15C G17A C22U G23C G51A | 0.565
115 | A15C U35C A42G G67U | ≤ 0.5
116 | A15C C29A C66U | ≤ 0.5
117 | A15C C22U U54A | 0.636
118 | A15C G38A A45G G52A C61G | 0.539
119 | A15C A36G | 0.888
120 | A14U U19C A65U | ≤ 0.5

Row | Variant | yeast fitness
121 | A15C A43U A65G | 0.583
122 | A15C A40C C49G | ≤ 0.5
123 | A14U G50C U53A A57U A65U | 0.687
124 | A15G A36G | 0.867
125 | A15G A36U | 0.679
126 | A15G C24G C29U C34G U35C U54G G67C | ≤ 0.5
127 | A15C C22A A42C C46A A65U | ≤ 0.5
128 | A15C A21G C22U U47C | ≤ 0.5
129 | A15G C24G C66G G67A | 0.64
130 | A15C C22A G25C U28A A36U A70G | ≤ 0.5
131 | A15G C24G U32A G41A A69U | ≤ 0.5
132 | A15C G68U | 0.735
133 | A15C G68C | 0.633
134 | A15G A20U A57U C60U | ≤ 0.5
135 | A15C U19A | 0.817
136 | A15G A20G G48A | 0.738
137 | A15C A36U A37G A65C | ≤ 0.5
138 | A15G A69C | 0.999
139 | A15G A42C C49A | 0.527
140 | A15C C30A A57G | ≤ 0.5
141 | A15G A21C U54G A65U | ≤ 0.5
142 | A15G C22G A36U A40G U59A | ≤ 0.5
143 | A15C G25C C29U U35C A43U A57C G58A | ≤ 0.5
144 | A15C G23C C55A A65G | ≤ 0.5

Row | Variant | yeast fitness
145 | A14U U35G C62G | ≤ 0.5
146 | A15C C33U C49U | ≤ 0.5
147 | A15C G17C C31A G44C A70G | ≤ 0.5
148 | A15G A20C C24G A57G | ≤ 0.5
149 | A15C A21G C22U A43U A57U | ≤ 0.5
150 | A15G A20C U54A | ≤ 0.5
151 | A15G A21G C27U U47C G56C A57G C66G | ≤ 0.5
152 | A15C C66U | 0.605
153 | A15C G25A C27A C33U C34A C61U | ≤ 0.5
154 | A15G A21G C34G A45G A65C | 0.67
155 | A15C C33G A42C A45C | ≤ 0.5
156 | A14U U28A G51A | ≤ 0.5
157 | A15C U19A C30U A37C G41A | ≤ 0.5
158 | A15C C31A U59C A69G | ≤ 0.5
159 | A15C A36U C61A | ≤ 0.5
160 | A14U U64C | 0.71
161 | A15G A57U C60G G68C | ≤ 0.5
162 | A15G C24G A37G C49A | ≤ 0.5
163 | A15G A21C C24G A40U | ≤ 0.5
164 | A15C G23C G39C G63A A69C | ≤ 0.5
165 | A14U U19A C31U | ≤ 0.5
166 | A15C G48A A57G | 0.536
167 | A14U U19A | 0.709
